Source: PubChem BioAssay (several laboratories)
Hits are enriched below; roughly 2.3% of the tested compounds scored in any of these assays.
TRPC6 inh – blocks the mouse TRPC6 cation channel | actives 1.1% (n = 310,000) | Q61143 | HEK293-TRPC6, membrane potential dye, ACh-evoked depolarization; stronger effect = lower value | B-score at 10 µM;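 active = B-score under library mean minus 3 SD, initial fluorescence not abnormally high, positive integrated signal ratio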;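 note: B-score derived from integrated fluorescence ratio over the kinetic read; more negative B-score means stronger inhibition of depolarization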
TRPC4 inh – inhibitors of mouse TRPC4 channel | actives 0.39% (n = 300,000) | Q9QUQ5 | B-score at 10 µM | HEK293 TRPC4beta/mu-opioid, DAMGO-evoked Fluo4 calcium flux; stronger effect = lower value | AID 2247;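 active = B-score over 3 SD under the library average, no early fluorescence shift, positive overall ratio signal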
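Material: HEK293 cells with stable TRPC4beta plus mu-opioid receptor expression; probe or stimulus: DAMGO in two steps, submaximal then maximal; technique: Fluo4 calcium fluorescence by kinetic imaging, 5 s 1 Hz baseline; measure: integrated fluorescence ratio relative to baseline, converted to per-well B score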
CR mimetic SO – yeast age-related superoxide inhibition as caloric restriction mimetic; S. cerevisiae aged cells, superoxide DHE fluorescence; stronger effect = lower value; superoxide response (% of plate mean), % at 10 µM; actives 0.18% (n = 330,000);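 active = superoxide response under a set limit, about three screen SD below normal, cut at about 65% in these data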;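 note: yeast aged for seven days with compound at 30 °C before DHE staining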
TRPC4 PAM – allosterically enhances the mouse TRPC4 cation channel; actives 0.42% (n = 310,000); AID 2227; B-score at 10 µM; HEK293 TRPC4beta/mu-opioid, DAMGO EC20, Fluo-4 Ca2+ flux; stronger effect = higher value;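 active = B-score of calcium response area above 5 SD of library B-scores, with initial fluorescence ratio within 5 SD of library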
TRPC4 agonist – opens the mouse TRPC4 cation channel. actives 0.49% (n = 310,000). HEK293 TRPC4beta/mu-opioid, Fluo4 calcium fluorescence; stronger effect = higher value. Q9QUQ5. B-score at 10 µM;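 active = B-score above 5 SD of library B-scores, and initial fluorescence ratio not above library mean plus 5 SD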;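 note: positive B-score marks a calcium rise read as TRPC4 activation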
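System: HEK293 cells stably co-expressing mouse TRPC4beta and mu-opioid receptor; Schedule: Fluo4 dye loading 45 min at room temperature, 110 s recording; Detection: Fluo4 fluorescence, kinetic; Evaluation: B-scored integrated calcium fluorescence ratio; Controls: buffer (low) and maximal DAMGO (high).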
TRPC6 activator – activators of mouse TRPC6 channel. actives 0.13% (n = 310,000). HEK293-TRPC6 membrane potential dye fluorescence; stronger effect = higher value. Q61143. B-score at 10 µM;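 active = B-score of the integrated fluorescence ratio above library mean plus 3 SD, and starting fluorescence ratio within library mean plus 5 SD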;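 note: higher score means more depolarization so channel activation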
A number is an active result; n = inactive; x = no result shown.

SMILES	TRPC6 inh	TRPC4 inh	CR mimetic SO	TRPC4 PAM	TRPC4 agonist	TRPC6 activator
CCOC(=O)C1CCN(Cc2ccc(OCc3ccccc3)cc2)CC1	n	n	n	n	n	n
CCOc1ccc(Br)cc1/C(C)=N\NC1=NCCN1	n	n	n	n	82	n
CCNC(=S)N/N=C/c1cc(C)n(-c2ccc(Cl)cc2)c1C	n	n	n	22	n	n
COc1ccc(CNC(=O)[C@H](CCSC)NC(=O)N2CCn3c2nc2ccccc23)cc1	n	n	n	n	n	n
Cc1cc(S(=O)(=O)NC2CCN(Cc3ccccc3)CC2)c(C)cc1Cl	n	n	n	20	n	n
CCn1c(Cc2c(C)[nH]c3ccccc23)nnc1SCC(=O)NCc1ccccc1	n	n	n	n	n	n
Cc1cc(OCCCN2CCCC2)ccc1Cl	n	n	n	12	n	n
CCOC(=O)/C(C#N)=C/c1c(N2CCN(c3ccc(OC)cc3)CC2)nc2c(C)cccn2c1=O	n	n	n	11	n	n
O=C(NCCN1CCCC1)c1cccc(Cl)c1	n	n	n	n	n	n
CCOc1ccc(C(=O)OC2CCCN(C)C2)cc1 (centres undefined)	n	n	n	n	n	n
Brc1cc2ccccc2[n+](Cc2ccccc2)c1	n	n	n	n	n	n
COc1ccc(C(CNC(=O)c2ccccc2SC)N(C)C)cc1 (centres undefined)	n	n	n	n	88	n
CC1CCCCN1C(=O)c1cccc(NC2=C(Cl)C(=O)N(Cc3ccccc3)C2=O)c1 (centres undefined)	x	x	n	x	x	x
CN(C)CCCNc1ncnc2c1cnn2-c1ccccc1	n	n	n	25	n	n
N#Cc1c2c(c(=S)n(-c3ccccc3)c1N)CCCC2	n	n	n	n	n	n
CCOC(=O)c1c(NC(=O)C(C)Sc2nnc(C)c(=O)[nH]2)sc2c1CCCC2 (centres undefined)	n	-6	n	n	n	n
O=C(CNc1ccc(Br)cc1)c1ccc(O)cc1	n	-8	n	n	n	n
O=C(NCc1ccco1)c1cc(S(=O)(=O)N2CCOCC2)c(Cl)cc1Cl	n	n	x	n	n	n
CCCC1=Nc2cc(C(=O)N3CCCC3)ccc2Sc2ccc(C)cc21	n	n	n	n	54	n
CC(C)C(=O)NC(C)C(c1cccs1)N1CCN(c2ccccc2)CC1 (centres undefined)	n	n	n	n	53	n
COc1ccc(N(C(=O)CNC(=O)c2ccco2)C(C(=O)NCC2CCCO2)c2ccccc2)cc1 (centres undefined)	n	n	n	11	n	n
Cc1nc(SCCCSc2n[nH]c(C)n2)n[nH]1	n	n	n	n	n	n
O=C1OCCN/C1=C\C(=O)c1ccccc1	n	n	n	14	n	n
COc1ccc(N(Cc2cc3cc(OC)ccc3[nH]c2=O)C(=O)C2CCCO2)cc1 (centres undefined)	n	n	n	n	n	n
COc1ccc(/C=C2\SC(=S)N(C(Cc3ccccc3)C(=O)O)C2=O)cc1 (centres undefined)	n	-8	x	n	n	n
SMILES	TRPC6 inh	TRPC4 inh	CR mimetic SO	TRPC4 PAM	TRPC4 agonist	TRPC6 activator
CCOc1ncccc1C(=O)NCC(c1ccccc1)N(C)C (centres undefined)	n	n	n	n	126	n
CN(Cc1ccccc1)C(=O)CSc1nnc(-c2ccco2)n1-c1ccccc1	n	-7	n	n	n	n
Fc1ccc(-c2[nH]ncc2CN2CCN(c3ccc(F)cc3)CC2)cc1	n	n	n	12	n	n
COc1ccc2[nH]c(C(=O)O)c(CCNC(=O)/C=C/c3ccc(O)c(OC)c3)c2c1	n	n	n	n	n	n
CCOc1ccc(OCc2ccc(C(=O)NC(C)(C)C)o2)cc1	n	n	n	n	n	n
Clc1ccc(C2Nc3cccc4cccc(c34)N2)cc1	n	n	n	n	n	n
CCn1cc(CN2CCC(n3nccc3NC(=O)CCOc3ccccc3)CC2)cn1	n	n	n	n	72	n
CCCNCc1cc(Br)ccc1OCC(=O)NCCc1ccccc1	n	-6	n	n	n	n
